In ChEMBL document CHEMBL4428115, “Molecular docking studies, biological and toxicity evaluation of dihydroisoquinoline derivatives as potential anticancer agents” (Bioorg Med Chem, 2016):
Calls of active or inactive are those of the source. The calls are words filed in the database; no cut-off is given here.

Assays:
MCF10 = assay: Antiproliferative activity against human MCF10 cells after 72 hrs by SRB assay; format: cell-based; details: MCF10, 72 h
How it was run: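 Adherent cells plated at 1 × 10^4 per well 24 h before treatment, then exposed 72 h to compounds diluted from 20 mg/mL DMSO stock (0.01–1000 µg/mL). Fixed in cold 50% TCA at 4°C for 1 h, stained with 0.4% sulforhodamine B, bound dye extracted with 10 mM Tris, OD at 540 nm. Triplicates, 3–5 experiments; IC50 per experiment, mean ± SD.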

HT-29 = assay: Antiproliferative activity against human HT-29 cells at 290 uM; format: functional, cell-based
CEM/C2 = assay: Antiproliferative activity against human CEM/C2 cells; format: functional, cell-based
LNCaP = assay: Antiproliferative activity against human LNCAP cells; format: functional, cell-based
[1] = Antiproliferative activity against human LoVo/DX cells; format: functional, cell-based
[2] = Antiproliferative activity against human HCV29T cells; format: functional, cell-based
A549 [3] = assay: Antiproliferative activity against human A549 cells; format: functional, cell-based
LoVo = assay: Potency index, ratio of bestatin IC50 to compound IC50 for human LoVo cells; format: functional
A549 [4] = assay: Potency index, ratio of bestatin IC50 to compound IC50 for human A549 cells; format: functional
[5] = Selectivity index, ratio of IC50 for mouse BALB/3T3 cells to IC50 for human HL60 cells; format: toxicity; details: BALB/3T3 cells versus HL60 cells, read-out: Ratio IC50
How it was run: (§1)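 Ratio of the BALB/3T3 IC50 to the HL-60 or HL-60/MX2 IC50. Cells were plated at 1 × 10^4 per well 24 h before dosing and exposed for 72 h to 0.01–1000 µg/mL from DMSO stock. BALB/3T3 was read by SRB (TCA fix, 540 nm) and the leukemia lines by MTT (4 h, SDS/DMF lysis, 570 nm). Triplicates; 3–5 experiments.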

[6] = Selectivity index, ratio of IC50 for mouse BALB/3T3 cells to IC50 for human HL60/MX2 cells; format: toxicity; details: BALB/3T3 cells versus HL60/MX2 cells, read-out: Ratio IC50; how it was run: as §1
[7] = Selectivity index, ratio of IC50 for mouse BALB/3T3 cells to IC50 for human MCF7 cells; format: toxicity; details: BALB/3T3 cells versus MCF7 cells, read-out: Ratio IC50
How it was run: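 Selectivity index is the BALB/3T3 IC50 divided by the MCF-7 IC50. Both adherent lines were plated at 1 × 10^4 per well, dosed 24 h later with 0.01–1000 µg/mL (diluted from 20 mg/mL DMSO stock) for 72 h, then fixed with cold TCA and stained with SRB, reading at 540 nm. Triplicate wells; 3–5 repeat experiments.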

[8] = Selectivity index, ratio of IC50 for mouse BALB/3T3 cells to IC50 for human K562 cells; format: toxicity; details: BALB/3T3 cells versus K562 cells, read-out: Ratio IC50
[9] = Selectivity index, ratio of IC50 for mouse BALB/3T3 cells to IC50 for human PC3 cells; format: toxicity; details: BALB/3T3 cells versus PC3 cells, read-out: Ratio IC50
[10] = Selectivity index, ratio of IC50 for mouse BALB/3T3 cells to IC50 for human A549 cells
HL-60 [11] = assay: Effect on cyclin A levels in human HL60 cells at 1 ug/ml after 72 hrs by Western-blot analysis; format: functional, cell-based
How it was run: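 HL-60 (2 × 10^5 cells/mL) treated 72 h at 1 µg/mL with DMSO control, then lysed in RIPA buffer with protease/phosphatase inhibitors. 100 µg protein resolved on 4–20% gels and transferred to nitrocellulose. Probed with rabbit primary antibody, fluorescein-linked anti-rabbit secondary, then anti-fluorescein–alkaline phosphatase with ECF substrate; fluorescence scanned. Densitometry normalized to actin, reported as fold change versus control.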

HL-60 [12] = assay: Induction of apoptosis in human HL60 cells assessed as increase in late apoptotic cells at 3 ug/ml after 72 hrs by APC-Annexin V/propidium iodide staining based flow cytometry relative to control; format: functional, cell-based
How it was run: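 HL-60 (2 × 10^5 cells/mL, seeded 24 h before) treated 72 h at 3 µg/mL alongside a DMSO control. Cells suspended in APC-Annexin V in HEPES binding buffer pH 7.4 with 1.8 mM CaCl2, 15 min dark at rt, then PI at 0.1 mg/mL final. Flow cytometry: PI+/Annexin+ counted as late apoptotic/necrotic. Three experiments, mean ± SD, p≤0.05 versus control.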

HL-60 [13] = assay: Decrease in mitochondrial membrane potential in human HL60 cells at 3 ug/ml after 24 hrs using JC-1 staining based flow cytometry relative to control; format: functional, cell-based
How it was run: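 HL-60 treated 24 h at 3 µg/mL alongside DMSO control; […] for 24 h served as the low-potential control. Cells stained with JC-1 at 10 µg/mL final for 30 min at 37°C in the dark, washed, and analysed by flow cytometry (red aggregates vs green monomers). Three independent experiments, mean ± SD.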

[14] = Toxicity in New Zealand albino rabbit assessed as acute skin irritation/corrosion at 0.5 g topically applied to shaved skin for 4 hrs measured 1 to 72 hrs post dose; parameters: species or system Oryctolagus cuniculus; details: in vivo, topical_or_ocular
How it was run: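 Test item applied under a protective band for 4 h to one rabbit first, then to two more animals to confirm or exclude irritation. Treated skin scored at 1, 24, 48 and 72 h after exposure, with daily morbidity and mortality checks. Animals euthanized after the observation period.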

[15] = Acute dermal toxicity in Wistar rat assessed as pathological changes at 2000 mg/kg topically applied to shaved dorsal skin as single dose for 24 hrs measured for 14 days; format: organism-based; details: in vivo, topical_or_ocular
How it was run: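 Wistar rats, 5 males and 5 females; single 2000 mg/kg bw dermal application to shaved dorsal skin (about 41 cm2 per male, 31 cm2 per female) for 24 h. General and detailed clinical observations daily over a 14-day observation period, then animals euthanized; treated skin examined for pathological changes.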

[16] = Acute toxicity in Balbc/cmdb mouse assessed as clinical signs at 300 mg/kg, po administered as single dose in first stage of experiment measured immediately post dose; format: organism-based; details: in vivo
How it was run: (§2)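 Acute toxic class method per OECD Guideline 423 / EU Method B.1 tris, run in three stages of three female Balbc/cmdb mice each. Fasted about 3 h, then given a single dose by metal stomach tube in DMSO at 0.5 mL/100 g bw. Stage doses were 300, 2000, then 2000 mg/kg bw. General and detailed clinical observations daily for 14 days; body weights recorded.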

[17] = Acute toxicity in Balbc/cmdb mouse assessed as clinical signs at 300 mg/kg, po administered as single dose in first stage of experiment measured for 14 days; format: organism-based; details: in vivo, 336 h; how it was run: as §2
[18] = Acute toxicity in Balbc/cmdb mouse assessed as clinical signs at 2000 mg/kg, po administered as single dose in second stage of experiment measured immediately post dose; format: organism-based; details: in vivo; how it was run: as §2
[19] = Acute toxicity in Balbc/cmdb mouse assessed as clinical signs at 2000 mg/kg, po administered as single dose in second stage of experiment measured for 14 days; format: organism-based; details: in vivo, 336 h; how it was run: as §2
[20] = Acute toxicity in Balbc/cmdb mouse assessed as clinical signs at 2000 mg/kg, po administered as single dose in third stage of experiment measured immediately post dose; format: organism-based; details: in vivo; how it was run: as §2
[21] = Acute toxicity in New Zealand albino rabbit assessed as conjunctiva at 0.068 g applied to conjunctival sac of eye measured 1 to 72 hrs post dose; parameters: species or system Oryctolagus cuniculus; details: in vivo, topical_or_ocular

For `CCOC(=O)C1(C(=O)OCC)Cc2cc(OCc3ccccc3)cc(OCc3ccccc3)c2C=N1`, which IC50 (MCF10) is on record?
The IC50 was 40.2 µM.

What about the “growth inhibition (GI)” value (HT-29) of the same molecule?
Its value is “inactive”.

What about the IC50 (CEM/C2) of the same molecule?
The IC50 was 0.4 µM.

And the IC50 (LNCaP)?
Its IC50 is 3.3 µM.

And the IC50 [1]?
The IC50 was 4.1 µM.

What about the IC50 [2] of the same molecule?
The IC50 was 8.8 µM.

And the IC50 (A549 [3])?
The IC50 was 13.1 µM.

What about the “Ratio IC50” value (LoVo) of the same molecule?
The value was 212.

And the “Ratio IC50” value (A549 [4])?
Its value is 18.

And the selectivity ratio [5]?
The selectivity ratio was 5.8.

What about the selectivity ratio [6] of the same molecule?
The selectivity ratio was 7.

What about the selectivity ratio [7] of the same molecule?
The selectivity ratio was 3.7.

And the selectivity ratio [8]?
The selectivity ratio was 0.5.

And the selectivity ratio [9]?
The selectivity ratio was 8.5.

What about the “Ratio IC50” value [10] of the same molecule?
Its value is 2.7.

What about the Activity (HL-60 [11]) of the same molecule?
The Activity was “inactive”.

What about the Activity (HL-60 [12]) of the same molecule?
Its Activity is “Active”.

What about the Activity (HL-60 [13]) of the same molecule?
Its Activity is “Active”.

What about the Activity [14] of the same molecule?
Its Activity is “Non-Toxic”.

What about the Activity [15] of the same molecule?
Its Activity is “Non-Toxic”.

What about the Activity [16] of the same molecule?
The Activity was “Toxic”.

What about the Activity [17] of the same molecule?
Its Activity is “Non-Toxic”.

And the Activity [18]?
The Activity was “Toxic”.

What about the Activity [19] of the same molecule?
Its Activity is “Non-Toxic”.

What about the Activity [20] of the same molecule?
The Activity was “Toxic”.

And the Activity [21]?
Its Activity is “Non-Toxic”.
